Our source for the Activity, Time and ED75 values is ChEMBL document CHEMBL3244101, “2-, 3-, and 4-(alpha, alpha, beta, beta-tetrafluorophenethyl)benzylamines. A new class of antiarrhythmic agents” (J Med Chem, 1977).

Data set [1] relates to Canis familiaris. Kind of data set: Reduction in heart rate in anesthetized acute myocardial infarction dog model at 40 mg/kg, iv administered 10 mins prior to infarction (reference value: 6 bpm). Type of data set: functional, Canis lupus familiaris.
In data set [2] the test system is Canis familiaris. Kind of data set: Hypotensive activity in iv dosed anesthetized dog at higher doses. In kind it is ADME, organism-based, Canis lupus familiaris. Conditions: in vivo.
Data set [3] has as its system Canis familiaris. Kind of data set: Reduction in heart rate in anesthetized acute myocardial infarction dog model at 20 mg/kg, iv administered 10 mins prior to infarction (reference value: 6 bpm). Type of data set: functional, Canis lupus familiaris.
Data set [4] has as its system Canis familiaris. The data set can be described thus: Effect on cardiac conduction in anesthetized acute myocardial infarction dog model assessed as increase in PR interval at 20 mg/kg, iv administered 10 mins prior to infarction measured after 10 mins (reference value: 0 ms). Type of data set: functional, Canis lupus familiaris, Heart.
Data set [5] deals with Canis familiaris. The data set can be described thus: Effect on cardiac conduction in anesthetized acute myocardial infarction dog model assessed as increase in QT duration at 40 mg/kg, iv administered 10 mins prior to infarction measured after 10 mins (reference value: 2 ms). In kind it is functional, Canis lupus familiaris, Heart.
Data set [6] has as its system Canis familiaris. Kind of data set: Effect on cardiac conduction in anesthetized acute myocardial infarction dog model assessed as increase in QT duration at 20 mg/kg, iv administered 10 mins prior to infarction measured after 10 mins (reference value: 2 ms). Type of data set: functional, Canis lupus familiaris, Heart.
The test system of data set [7] is Canis familiaris. The data set can be described thus: Myocardial depressant activity in iv dosed anesthetized dog at higher doses. The conditions noted are these: in vivo. In kind it is ADME, organism-based, Canis lupus familiaris, Myocardium.
Data set [8] deals with Canis familiaris. The data set can be described thus: Antiarrhythmic activity in anesthetized acute myocardial infarction dog model assessed as normal ECG complexes at 20 mg/kg, iv administered 10 mins prior to infarction measured during 1-hr postinfarction period (reference value: 19%). Type of data set: functional, Canis lupus familiaris, Heart. In short, it runs like this:
(§1)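 Sclerosing agent (tetrafluorohexachlorobutane) injected into the anterior descending coronary artery to produce a multifocal ventricular arrhythmia. Single iv dose 10 min before infarction. Segmented ECG tracings over the 1 h after infarction were scored as the percentage of complexes of sinus origin (normal). Saline controls were run alongside.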

In data set [9] the test system is Canis familiaris. The data set can be described thus: Effect on cardiac conduction in anesthetized acute myocardial infarction dog model assessed as increase in PR interval at 40 mg/kg, iv administered 10 mins prior to infarction measured after 10 mins (reference value: 0 ms). In kind it is functional, Canis lupus familiaris, Heart.
For data set [10], the system named is Canis familiaris. The data set can be described thus: Antiarrhythmic activity in anesthetized acute myocardial infarction dog model assessed as normal ECG complexes at 40 mg/kg, iv administered 10 mins prior to infarction measured during 1-hr postinfarction period (reference value: 19%). Type of data set: functional, Canis lupus familiaris, Heart. In short, it runs like this:
as §1

Data set [11] deals with Canis familiaris. Kind of data set: Reduction in heart rate in anesthetized acute myocardial infarction dog model at 2.5 mg/kg, iv administered 10 mins prior to infarction (reference value: 6 bpm). Type of data set: functional, Canis lupus familiaris.
In data set [12] the test system is Canis familiaris. The data set can be described thus: Antiarrhythmic activity in anesthetized acute myocardial infarction dog model assessed as normal ECG complexes at 2.5 mg/kg, iv administered 10 mins prior to infarction measured during 1-hr postinfarction period (reference value: 19%). In kind it is functional, Canis lupus familiaris, Heart. In short, it runs like this: as §1

For data set [13], the system named is Canis familiaris. Kind of data set: Reduction in heart rate in anesthetized acute myocardial infarction dog model at 10 mg/kg, iv administered 10 mins prior to infarction (reference value: 6 bpm). In kind it is functional, Canis lupus familiaris.
Data set [14] deals with Canis familiaris. The data set can be described thus: Antiarrhythmic activity in iv dosed anesthetized acute myocardial infarction dog model assessed as protection against ventricular arrhythmia development administered 10 mins prior to infarction measured during 1-hr postinfarction period. Conditions: Canis lupus familiaris, Heart, iv; read-out: ED75. In kind it is functional, Canis lupus familiaris, Heart. In short, it runs like this: as §1

Data set [15] relates to Canis familiaris. The data set can be described thus: Effect on cardiac conduction in anesthetized acute myocardial infarction dog model assessed as increase in PR interval at 2.5 mg/kg, iv administered 10 mins prior to infarction measured after 10 mins (reference value: 0 ms). Type of data set: functional, Canis lupus familiaris, Heart.
The subject of data set [16] is Canis familiaris. Kind of data set: Effect on cardiac conduction in anesthetized acute myocardial infarction dog model assessed as increase in QT duration at 10 mg/kg, iv administered 10 mins prior to infarction measured after 10 mins (reference value: 2 ms). In kind it is functional, Canis lupus familiaris, Heart.
Data set [17] has as its system Canis familiaris. The data set can be described thus: Antiarrhythmic activity in anesthetized acute myocardial infarction dog model assessed as normal ECG complexes at 10 mg/kg, iv administered 10 mins prior to infarction measured during 1-hr postinfarction period (reference value: 19%). Type of data set: functional, Canis lupus familiaris, Heart. Summed up:
as §1

Data set [18] has as its system Canis familiaris. The data set can be described thus: Antiarrhythmic activity in anesthetized acute myocardial infarction dog model assessed as normal ECG complexes at 5 mg/kg, iv administered 10 mins prior to infarction measured during 1-hr postinfarction period (reference value: 19%). Type of data set: functional, Canis lupus familiaris, Heart. Summed up: as §1

For data set [19], the system named is Canis familiaris. The data set can be described thus: Effect on cardiac conduction in anesthetized acute myocardial infarction dog model assessed as increase in PR interval at 5 mg/kg, iv administered 10 mins prior to infarction measured after 10 mins (reference value: 0 ms). Type of data set: functional, Canis lupus familiaris, Heart.
Data set [20] deals with Canis familiaris. Kind of data set: Effect on cardiac conduction in anesthetized acute myocardial infarction dog model assessed as increase in PR interval at 10 mg/kg, iv administered 10 mins prior to infarction measured after 10 mins (reference value: 0 ms). Type of data set: functional, Canis lupus familiaris, Heart.
Data set [21] deals with Canis familiaris. Kind of data set: Effect on cardiac conduction in anesthetized acute myocardial infarction dog model assessed as increase in QT duration at 2.5 mg/kg, iv administered 10 mins prior to infarction measured after 10 mins (reference value: 2 ms). In kind it is functional, Canis lupus familiaris, Heart.
Data set [22] deals with Canis familiaris. The data set can be described thus: Reduction in heart rate in anesthetized acute myocardial infarction dog model at 5 mg/kg, iv administered 10 mins prior to infarction (reference value: 6 bpm). In kind it is functional, Canis lupus familiaris.
The subject of data set [23] is Canis familiaris. The data set can be described thus: Effect on cardiac conduction in anesthetized acute myocardial infarction dog model assessed as increase in QT duration at 5 mg/kg, iv administered 10 mins prior to infarction measured after 10 mins (reference value: 2 ms). In kind it is functional, Canis lupus familiaris, Heart.

Consider `CCN(CC)CCNC(=O)c1ccc(N)cc1` [PROCAINAMIDE], for which the Activity was 25 bpm in data set [1]; “Toxic” in data set [2]; 26 bpm in [3]; “Toxic” in [7]; 32% in data set [8]; 55% in data set [10]. The Time in data set [4] amounted to 10 ms; in data set [5], 33 ms; in data set [6] it was 40 ms; in [9], 23 ms.
With `C=C[C@H]1CN2CC[C@H]1C[C@@H]2[C@@H](O)c1ccnc2ccc(OC)cc12` [QUINIDINE], the Activity in [11] amounted to 21 bpm; in [12], 25%; in data set [13], 31 bpm; in data set [17] it was 89%; in data set [18], 46%; in data set [22], 24 bpm. Moreover, the ED75 in [14] came to 9.4 mg/kg. Moreover, the Time was found to be 0 ms in data set [15]; 78 ms in [16]; 8 ms in [19]; 15 ms in data set [20]; 33 ms in [21]; 36 ms in [23].
